# Screens: PubChem, several laboratories
# Compounds with a hit are over-represented: about 2.6% of the library has one in this group of screens.
# T cell modulator – modulates CD8 T cell binding to vesicles; response (vesicle binding), % at 7 µM; AID 2052; 2C CD8+ T cell-vesicle binding, flow cytometry; stronger effect = lower value; hit rate 0.068% among 330,000;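 active = response, share of CD8 T cells binding vesicles, and their 90th percentile fluorescence all below set limits, cut at about 80% in these data, passing the limit was not always enough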;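 also: values below 100% mean blocked vesicle binding to the CD8+ T cells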
#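 material = purified 2C TCR transgenic mouse naive CD8+ T cells | controls = Unloaded micro-vesicles (low), QL9 vesicles with 0.7% DMSO (high) | detection = cytometric PE anti-B7-1 and Alexa647 anti-CD8 signals after 1% paraformaldehyde fixation | incubation = binding step 1.5 h, 37 °C, antibody labelling 20 min, ice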
# MC4R barr agon – human MC4R agonism via beta-arrestin | U2OS MC4R beta-arrestin complementation, luminescence; percent of melanotan II response, DMSO zero | hit rate 0.98% among 360,000 | activation, % at 8.9 µM;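 active = activation above a per-plate cutoff, the mean activation of sample wells on that plate plus 3 SD, cut at about 8% in these data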
# PGE2 EP2 inh – EP2 receptor (human) inhibition | P43116 | C6 glioma cells expressing human EP2, cAMP TR-FRET; cells stimulated with saturating PGE2 | inhibition, % at 25 µM | hit rate 0.52% among 260,000 | AID 1422;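 active = percent inhibition above 40 after rounding to a whole number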;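 also: rat C6 glioma host cells with rolipram phosphodiesterase inhibitor present; the protocol text gives 20 µM as final concentration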
# Target sequence (P43116 whole entry, looked up): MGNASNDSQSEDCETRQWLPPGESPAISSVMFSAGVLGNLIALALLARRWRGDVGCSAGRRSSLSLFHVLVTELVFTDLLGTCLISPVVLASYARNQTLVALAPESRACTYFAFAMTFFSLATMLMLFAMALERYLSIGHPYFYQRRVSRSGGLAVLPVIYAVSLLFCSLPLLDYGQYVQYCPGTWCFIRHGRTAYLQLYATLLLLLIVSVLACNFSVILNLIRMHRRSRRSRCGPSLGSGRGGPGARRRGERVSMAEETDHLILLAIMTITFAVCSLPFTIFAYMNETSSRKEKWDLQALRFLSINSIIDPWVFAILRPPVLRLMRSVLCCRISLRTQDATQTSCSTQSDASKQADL
# Granule exo inh – lytic granule exocytosis inhibition. TALL-104 LAMP-1 surface exposure, flow cytometry; cells stimulated with thapsigargin and PMA. AID 651702. inhibition, % at 10 µM. hit rate 0.66% among 360,000;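 active = inhibition above about 55%, limit read from the data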
# EP2 mod – EP2 receptor (human) modulation; EP2-expressing cells, cAMP HTRF FRET, PGE2 co-stimulation; hit rate 0.83% among 260,000; induction, % at 25 µM; P43116; AID 940;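 active = compounds whose cAMP rise, as percent of the full-agonist control response, exceeds 60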;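 also: rat C6 glioma line stably carrying human EP2 under a CMV promoter; the protocol text gives 20 µM as final concentration; 100% = response of wells given 1 µM PGE2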
# MC4R antag cAMP – antagonists of human melanocortin 4 receptor (MC4R); AID 540295; inhibition, % at 6.5 µM; MC4R-expressing cells, MTII-stimulated cAMP, LANCE TR-FRET; hit rate 0.48% among 360,000;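 active = inhibition above its plate's cutoff, the mean of tested wells on that plate plus 3 SD, cut at about 29% in these data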;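 also: 0% = Melanotan II alone and 100% = Melanotan II plus saturating MCL0020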
#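 Assay system: human MC4R-expressing U2OS cells; reagent: Melanotan II stimulation of cells; dosing: 6.5 µM single dose; timing: compound 30 min, challenge 1 h, detection 1 h; signal: TR-FRET cAMP assay; replicates: one well per compound, no replicates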
# Active calls of the source: *; i = inactive; nt = no result given; + = active, no number.
SMILES,T cell modulator,MC4R barr agon,PGE2 EP2 inh,Granule exo inh,EP2 mod,MC4R antag cAMP
CCCCCCCN(C(=O)CCl)c1cccc(C)c1,332,9.0*,8,4,44,4
Cc1ccc2c(c1)N(C(=O)CCC(=O)NCCCN1CCC(Cc3ccccc3)CC1)CCO2,268,1,nt,3,nt,6
CC(C)CNC(=O)C1CCCN1S(=O)(=O)c1ccc(Cl)cc1 (configuration not stated),321,0,5,-2,10,-4
CCCC(c1nnnn1C1CCCCC1)N(Cc1ccco1)Cc1cc2cc(CC)ccc2[nH]c1=O (configuration not stated),nt,nt,8,nt,82*,nt
COc1ccc(CN(C)CC2CCCN(CCc3ccc(Cl)cc3)C2)cc1OC (configuration not stated),179,-1,nt,14,nt,9
COC(=O)c1cc(-c2ccc(Cl)cc2)n(-c2ccc(S(N)(=O)=O)cc2)n1,164,0,2,0,-16,18
COc1ccc(NC(=O)C2CCCN2C(=O)Nc2ccccc2C)c(OC)c1 (configuration not stated),nt,nt,7,nt,7,nt
Cc1ccc(NC(=O)C2(C)CCN2C2Cc3ccccc3C2)cc1 (configuration not stated),nt,8.4*,nt,-2,nt,4
O=C1c2cccc3c([N+](=O)[O-])ccc(c23)C(=O)N1c1nccs1,170,-6,55*,85*,-26,-60
CC(C)C[C@@]12C(=O)N(c3cccc(F)c3)C(=O)N1[C@H](c1ccc(Br)cc1)[C@@H]1C(=O)N(C(C)(C)C)C(=O)[C@@H]12,372,-1,nt,77*,nt,10
Cc1cc2cccc(C)c2nc1SCC(=O)c1ccccc1,nt,nt,24,nt,69*,nt
CCOc1ccc2oc(C(=O)Nc3ccc(N4CCOCC4)cc3)c(C)c2c1,426,9.3*,16,0,-17,-10
COc1cccc(-c2cnc3c(NC=O)cc(-c4ccc(N5CCN(C)CC5)cc4)cn23)c1,nt,0,nt,25,nt,-6
CC(=O)NC(Cc1c[nH]c2ccccc12)C(=O)N/N=C/c1ccccc1 (configuration not stated),209,-1,7,0,-17,-5
CCCCCn1c(CN2CCCCC2C)nc2c1c(=O)n(C)c(=O)n2C (configuration not stated),343,-1,4,-4,32,-6
CNC[C@@H](Cc1ccccc1)NC[C@@H](CC1CCCCC1)NCCCc1ccccc1,nt,12*,nt,7,nt,1
Cc1cc(C(F)(F)F)nn1CC(=O)NNC(=S)Nc1ccc(Cl)cc1,395,-1,196*,-1,2,2
CCOC(=O)c1c(C)[nH]c(C)c1C(=O)COC(=O)c1cc(OC)cc(OC)c1,314,-3,6,-4,-18,-3
CCOc1ccc2[nH]c(=O)c(CN(CC3CCCO3)C(=S)NC3CCCCC3)cc2c1 (configuration not stated),nt,nt,13,nt,70*,nt
COc1ccc(-c2cn[nH]c2-c2ccc(OCc3ccccc3)cc2O)cc1,130,9.3*,13,-1,-34,6
Cc1c(NC(=O)C(Sc2ccccc2)c2ccccc2)cccc1[N+](=O)[O-] (configuration not stated),168,1,nt,59*,35,7
COc1ccc(CNc2ncnc3c2[nH]c2ccccc23)cc1,178,-1,60*,29,-36,8
O=C(Cc1c(Cl)cccc1Cl)NCCc1ccc(Cl)cc1,323,9.3*,7,2,-36,3
Cc1ccccc1CN1CCSc2sccc2C1=O,268,0,1,-1,62*,9
Nc1ccc(-n2cnc3cc([N+](=O)[O-])ccc32)cc1,231,-1,16,-2,-2,6
SMILES,T cell modulator,MC4R barr agon,PGE2 EP2 inh,Granule exo inh,EP2 mod,MC4R antag cAMP
CCOC(=O)c1c(C)nc2sc3c(c2c1-c1ccc(OC)cc1)NC(c1ccccc1)NC3=O (configuration not stated),506,-1,9,2,52,-31
COC(=O)c1cc2occc2n1Cc1nc(-c2ccccc2Cl)oc1C,926,6,11,-3,49,-3
COc1ccc(C(N)c2csc(Nc3ccc(C(=O)c4ccccc4)cc3)n2)cc1 (configuration not stated),nt,7,nt,4,nt,7
CCC(C)(C)n1nnnc1C(c1cc2ccc(C)cc2[nH]c1=O)N(Cc1ccco1)CC1CCCO1 (configuration not stated),nt,nt,16,nt,9,nt
N#Cc1ccccc1Cn1cc(C#N)c2ccccc21,197,3,8,-1,3,-3
CCn1c(=O)n(CC(=O)NCc2ccc(F)cc2)c2cccnc21,nt,nt,nt,nt,-25,nt
